Values joined by “and” are separate entries in the source; they are usually repeats but may differ in a detail not shown here. Equal entries are not always repeated.
Experiments:
[1] = molecular target: T1, Receptor tyrosine-protein kinase erbB-2 (Homo sapiens, UniProt P04626); assay: Inhibition of heregulin-stimulated autophosphorylation of ERBB2 receptor kinase in MDA-MB-453 cells.; type: cell-based
In short: (§1)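 MDA-MB-453 cells in αMEM/F12 with 10% FBS were grown to 90% confluency and held serum-free for 18 h. Cells were treated 1 h with varied inhibitor concentrations, then stimulated 5 min with heregulin (10 ng/mL) and lysed in boiling Laemmli buffer. Read-out was SDS-PAGE and antiphosphotyrosine Western blot with [125I]protein A detection and laser densitometry. IC50 is the average of two experiments.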

[2] = test system: NCI-H125; assay: In vivo activity against H125 xenograft in nude mice, ratio of treated/control median tumor mass at 200 mg/kg peroral dose; type: functional; conditions: route oral
In short: (§2)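 Nude (NCr nu/nu) mice of 18–22 g were randomized and implanted sc in the right axilla with serially passaged A431 or H125 tumor fragments on day 0. Dosing by average cage weight (6 mice/group) ip or po began at 100–150 mg tumor mass. The ip vehicle was 6% dimethylacetamide/94% 50 mM sodium lactate pH 4.0 suspension; later suspensions used 0.5% methylcellulose. T/C = median treated/control tumor mass ×100% on the last therapy day. T−C = days for tumors to reach 750 mg.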

[3] = test system: A-431; assay: (§3) In vivo activity against A431 xenograft in nude mice, weight change at 200 mg/kg peroral dose; type: functional, organism-based; set-up: dose 200 mg/kg; in short: as §2
[4] = test system: A-431; assay: In vivo activity against A431 xenograft in nude mice, ratio of treated/control median tumor mass at 200 mg/kg peroral dose; type: functional; conditions: route oral; in short: as §2
[5] = molecular target: T2, Epidermal growth factor receptor (Homo sapiens, UniProt P00533)
[6] = test system: NCI-H125; assay: (§4) In vivo activity against H125 xenograft in nude mice, weight change at 200 mg/kg peroral dose; type: functional; conditions: route oral; in short: as §2
[7] = test system: Mus musculus; assay: Difference in days for treated (T) and control (C) tumors to reach 750 mg at 200 mg/kg ip dose; type: functional; conditions: route intraperitoneal; in short: as §2
[8] = molecular target: T2, Epidermal growth factor receptor; remark: listed apart in the source
[9] = test system: A-431; assay: In vivo activity against A431 xenograft in nude mice, weight change at 260 mg/kg peroral dose; conditions: route oral
[10] = test system: Mus musculus; assay: In vivo activity against tumor xenograft in nude mice, weight change at 75 mg/kg ip dose; type: functional; conditions: route intraperitoneal; in short: as §2
[11] = test system: NCI-H125; assay: In vivo activity against H125 xenograft in nude mice, ratio of treated/control median tumor mass at 50 mg/kg ip dose; type: functional; conditions: route intraperitoneal; in short: as §2
[12] = test system: A-431; assay: In vivo activity against A431 xenograft in nude mice, ratio of treated/control median tumor mass at 260 mg/kg peroral dose; conditions: route oral
[13] = test system: NCI-H125; assay: In vivo activity against H125 xenograft in nude mice, weight change at 50 mg/kg ip dose; type: functional; conditions: route intraperitoneal; in short: as §2
[14] = test system: NCI-H125; assay: In vivo activity against H125 xenograft in nude mice, ratio of treated/control median tumor mass at 250 mg/kg peroral dose; type: functional; conditions: route oral; in short: as §2
[15] = test system: A-431; assay: Difference in days for treated (T) and control (C) A431 cell tumors to reach 750 mg at 75 mg/kg ip dose; type: functional; conditions: route intraperitoneal; in short: as §2
[16] = test system: NCI-H125; assay: Difference in days for treated (T) and control (C) H125 cell tumors to reach 750 mg at 50 mg/kg ip dose; type: functional; conditions: route intraperitoneal; in short: as §2
[17] = test system: NCI-H125; assay: In vivo activity against H125 xenograft in nude mice, weight change at 250 mg/kg peroral dose; type: functional; conditions: route oral; in short: as §2
[18] = test system: A-431; assay: In vivo activity against A431 cell tumor xenograft in nude mice at 75 ip mg/kg dose; type: functional; in short: as §2
[19] = test system: NCI-H125; assay: Difference in days for treated (T) and control (C) tumors to reach 750 mg at 250 mg/kg peroral dose; type: functional; conditions: route oral; in short: as §2
[20] = test system: A-431; assay: Difference in days for treated (T) and control (C) A431 cell tumors to reach 750 mg at 260 mg/kg peroral dose; type: functional; conditions: route oral; in short: as §2
[21] = test system: A-431; assay: In vivo activity against A431 xenograft in nude mice, weight change at 40 mg/kg peroral dose; type: functional; conditions: route oral; in short: as §2
[22] = test system: A-431; assay: Difference in days for treated (T) and control (C) A431 cell tumors to reach 750 mg at 40 mg/kg peroral dose; type: functional; conditions: route oral; in short: as §2
[23] = test system: A-431; assay: In vivo activity against A431 xenograft in nude mice, ratio of treated/control median tumor mass at 40 mg/kg peroral dose; type: functional; conditions: route oral; in short: as §2
[24] = test system: Mus musculus; assay: Difference in days for treated (T) and control (C) tumors to reach 750 mg at 200 mg/kg peroral dose; type: functional; conditions: route oral; in short: as §2
[25] = test system: A-431; assay: as §3; type: functional; conditions: route oral; in short: as §2
[26] = test system: A-431; assay: In vivo activity against A431 xenograft in nude mice, weight change at 1150 mg/kg peroral dose; type: functional; conditions: dose 150 mg/kg; route oral; in the assay text read “150 mg/kg” for “1150 mg/kg”; in short: as §2
[27] = test system: A-431; assay: In vivo activity against A431 xenograft in nude mice, weight change at 47 mg/kg ip dose; type: functional; conditions: route intraperitoneal; in short: as §2
[28] = test system: A-431; assay: In vivo activity against A431 xenograft in nude mice, ratio of treated/control median tumor mass at 150 mg/kg peroral dose; type: functional; conditions: route oral; in short: as §2
[29] = test system: NCI-H125; assay: In vivo activity against H125 xenograft in nude mice, ratio of treated/control median tumor mass at 50 mg/kg peroral dose; type: functional; conditions: route oral; in short: as §2
[30] = test system: A-431; assay: Difference in days for treated (T) and control (C) A431 cell tumors to reach 750 mg at 47 mg/kg ip dose; type: functional; conditions: route intraperitoneal; in short: as §2
[31] = test system: A-431; assay: In vivo activity against A431 xenograft in nude mice, ratio of treated/control median tumor mass at 47 mg/kg ip dose; type: functional; conditions: route intraperitoneal; in short: as §2
[32] = test system: A-431; assay: In vivo activity against A431 xenograft in nude mice, weight change at 12 mg/kg ip dose; type: functional; conditions: route intraperitoneal; in short: as §2
[33] = test system: NCI-H125; assay: Difference in days for treated (T) and control (C) H125 cell tumors to reach 750 mg at 9.6 mg/kg ip dose; type: functional; conditions: route intraperitoneal
In short: (§5)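 NCr nu/nu mice (18–22 g, 6/dose group) implanted sc in the right axilla with serially passaged H125 NSCLC fragments on day 0. Dosing ip by average cage weight as a fine suspension in 6% dimethylacetamide/94% 50 mM sodium lactate pH 4.0, started at tumor mass 100–150 mg. Read-outs were body weight change and treated-minus-control days to reach 750 mg.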

[34] = test system: A-431; assay: In vivo activity against A431 xenograft in nude mice, ratio of treated/control median tumor mass at 212 mg/kg peroral dose; type: functional; conditions: dose 12 mg/kg; route intraperitoneal; in the assay text read “12 mg/kg intraperitoneal dose” for “212 mg/kg peroral dose”; in short: as §2
[35] = test system: NCI-H125; assay: as §4; type: functional, organism-based; set-up: dose 200 mg/kg; in short: as §2
[36] = test system: NCI-H125; assay: In vivo activity against H125 xenograft in nude mice, weight change at 9.6 mg/kg ip dose; type: functional; conditions: route intraperitoneal; in short: as §5
[37] = test system: A-431; assay: Difference in days for treated (T) and control (C) A431 cell tumors to reach 750 mg at 12 mg/kg ip dose; type: functional; conditions: route intraperitoneal; in short: as §2
[38] = test system: NCI-H125; assay: In vivo activity against H125 xenograft in nude mice, ratio of treated/control median tumor mass at 9.6 mg/kg peroral dose; type: functional; conditions: route intraperitoneal, in the assay text read “intraperitoneal” for “peroral”
[39] = molecular target: T1, Receptor tyrosine-protein kinase erbB-2; assay: Inhibition of heregulin-stimulated autophosphorylation of erbB2 in MDA-MB-453 cells.; type: cell-based; in short: as §1

T2 sequence (P00533 whole entry): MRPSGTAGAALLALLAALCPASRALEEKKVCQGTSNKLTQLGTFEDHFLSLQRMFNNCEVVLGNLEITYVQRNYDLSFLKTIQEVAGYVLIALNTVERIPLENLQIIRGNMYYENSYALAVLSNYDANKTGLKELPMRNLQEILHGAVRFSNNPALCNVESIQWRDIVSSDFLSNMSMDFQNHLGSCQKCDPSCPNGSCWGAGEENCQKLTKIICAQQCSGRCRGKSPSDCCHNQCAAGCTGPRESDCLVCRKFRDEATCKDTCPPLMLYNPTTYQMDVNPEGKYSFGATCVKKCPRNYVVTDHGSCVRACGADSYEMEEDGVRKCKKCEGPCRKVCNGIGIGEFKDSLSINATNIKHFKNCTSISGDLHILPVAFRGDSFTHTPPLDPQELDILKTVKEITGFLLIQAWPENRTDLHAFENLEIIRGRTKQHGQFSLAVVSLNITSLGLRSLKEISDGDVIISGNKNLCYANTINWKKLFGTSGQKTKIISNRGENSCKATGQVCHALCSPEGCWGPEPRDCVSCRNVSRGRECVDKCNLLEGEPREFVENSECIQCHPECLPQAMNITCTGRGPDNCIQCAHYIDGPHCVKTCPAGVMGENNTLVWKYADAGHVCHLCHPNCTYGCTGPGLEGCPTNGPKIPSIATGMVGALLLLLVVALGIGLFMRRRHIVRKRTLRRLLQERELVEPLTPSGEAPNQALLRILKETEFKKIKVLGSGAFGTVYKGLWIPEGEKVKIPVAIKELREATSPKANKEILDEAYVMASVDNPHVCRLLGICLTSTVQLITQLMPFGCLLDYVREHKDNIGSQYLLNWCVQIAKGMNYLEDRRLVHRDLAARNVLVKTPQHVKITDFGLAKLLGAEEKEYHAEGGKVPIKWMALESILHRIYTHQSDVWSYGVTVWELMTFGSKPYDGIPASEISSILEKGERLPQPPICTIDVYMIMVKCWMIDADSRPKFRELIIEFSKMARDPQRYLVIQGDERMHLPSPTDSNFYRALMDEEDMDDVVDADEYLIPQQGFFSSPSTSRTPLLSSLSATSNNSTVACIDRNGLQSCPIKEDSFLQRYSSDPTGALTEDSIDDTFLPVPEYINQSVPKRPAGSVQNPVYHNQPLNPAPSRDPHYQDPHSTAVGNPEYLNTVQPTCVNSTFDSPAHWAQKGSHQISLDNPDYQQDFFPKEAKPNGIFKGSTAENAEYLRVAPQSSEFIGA
T1 sequence (P04626 whole entry): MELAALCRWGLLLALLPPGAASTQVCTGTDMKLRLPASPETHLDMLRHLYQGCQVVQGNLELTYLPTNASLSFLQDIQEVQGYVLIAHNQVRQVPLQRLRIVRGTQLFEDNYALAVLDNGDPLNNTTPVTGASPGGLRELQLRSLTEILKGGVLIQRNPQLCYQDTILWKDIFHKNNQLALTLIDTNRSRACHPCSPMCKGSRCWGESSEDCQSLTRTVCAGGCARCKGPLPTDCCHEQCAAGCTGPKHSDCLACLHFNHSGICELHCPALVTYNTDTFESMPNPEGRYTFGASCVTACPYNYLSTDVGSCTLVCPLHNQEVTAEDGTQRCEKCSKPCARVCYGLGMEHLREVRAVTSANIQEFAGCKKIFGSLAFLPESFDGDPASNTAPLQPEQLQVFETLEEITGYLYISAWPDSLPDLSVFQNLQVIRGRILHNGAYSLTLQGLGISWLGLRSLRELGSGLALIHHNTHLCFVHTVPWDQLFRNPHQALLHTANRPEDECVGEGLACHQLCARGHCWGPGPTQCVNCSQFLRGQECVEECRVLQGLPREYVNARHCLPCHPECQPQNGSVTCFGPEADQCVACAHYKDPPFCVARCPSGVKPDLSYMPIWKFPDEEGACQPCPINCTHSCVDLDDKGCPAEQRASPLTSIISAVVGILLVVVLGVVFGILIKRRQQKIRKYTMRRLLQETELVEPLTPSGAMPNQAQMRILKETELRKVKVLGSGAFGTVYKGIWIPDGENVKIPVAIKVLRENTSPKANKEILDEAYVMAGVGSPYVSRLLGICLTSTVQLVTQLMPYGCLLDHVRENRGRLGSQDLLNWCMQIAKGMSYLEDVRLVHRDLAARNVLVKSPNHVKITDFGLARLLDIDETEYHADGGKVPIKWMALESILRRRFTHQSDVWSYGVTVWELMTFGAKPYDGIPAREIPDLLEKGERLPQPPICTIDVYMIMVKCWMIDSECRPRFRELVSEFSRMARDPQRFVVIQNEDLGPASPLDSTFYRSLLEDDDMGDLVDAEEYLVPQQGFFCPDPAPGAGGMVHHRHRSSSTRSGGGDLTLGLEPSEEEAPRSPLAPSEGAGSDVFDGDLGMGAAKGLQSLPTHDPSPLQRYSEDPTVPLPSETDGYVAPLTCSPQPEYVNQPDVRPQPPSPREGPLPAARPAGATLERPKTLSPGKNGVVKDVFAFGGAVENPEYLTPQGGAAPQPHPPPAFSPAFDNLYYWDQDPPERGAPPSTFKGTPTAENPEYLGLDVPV

Structure (SMILES): C=CC(=O)Nc1cc2c(Nc3ccc(F)c(Br)c3)ncnc2cn1
- IC50 [1]: 1.1 nM
- T/C [2]: 19%
- Weight change [3]: Weight gain
- T/C [4]: 13%
- IC50 [5]: 2.1 nM
- Weight change [6]: -1.8 g
- T-C [7]: 51.1 days and 18.2 days
- IC50 [8]: 0.72 nM

Structure (SMILES): C=CC(=O)Nc1ccc2ncnc(Nc3cccc(C)c3)c2c1
- IC50 [1]: 22 nM
- Weight change [9]: -1.3 g
- Weight change [10]: -2.2 g
- T/C [11]: 15%
- T/C [12]: 3%
- Weight change [13]: 0 g
- T/C [14]: 24%
- T-C [15]: 32.3 days
- T-C [16]: 11.9 days
- Weight change [17]: -0.1 g
- T/C [18]: 11%
- T-C [19]: 10.5 days
- T-C [20]: 28.2 days

Structure (SMILES): C=CC(=O)Nc1ccc2ncnc(Nc3ccc(F)c(Br)c3)c2n1
- IC50 [1]: 26 nM
- IC50 [5]: 18 nM
- IC50 [8]: 1.2 nM

Structure (SMILES): C=CC(=O)Nc1ccc2c(Nc3cccc(Br)c3)ncnc2c1
- IC50 [1]: 73 nM
- IC50 [8]: 0.45 nM

Structure (SMILES): C=CC(=O)Nc1ccc2ncnc(Nc3ccc(F)c(Cl)c3)c2c1
- IC50 [1]: 4.3 nM
- T/C [2]: 16%
- Weight change [21]: 0 g
- IC50 [5]: 3.1 nM
- Weight change [6]: -0.3 g
- T-C [22]: 20.8 days
- T/C [23]: 11%
- IC50 [8]: 0.75 nM
- T-C [24]: 27.4 days

Structure (SMILES): C=CC(=O)Nc1cc2c(Nc3ccc(F)c(Cl)c3)ncnc2cn1
- IC50 [1]: 3 nM
- T/C [2]: 27%
- Weight change [25]: -0.3 g
- T/C [4]: 12%
- IC50 [5]: 3.3 nM
- Weight change [6]: -1.8 g
- T-C [7]: 18.3 days and 12.7 days
- IC50 [8]: 0.77 nM

Structure (SMILES): C=CC(=O)Nc1ccc2ncnc(Nc3ccc(F)c(Cl)c3)c2n1
- IC50 [1]: 12 nM

Structure (SMILES): C=CC(=O)Nc1ccc2ncnc(N3CCc4ccc(Br)cc43)c2c1
- IC50 [5]: 9.9 nM

Structure (SMILES): C=CC(=O)Nc1ccc2ncnc(Nc3cccc(Br)c3)c2c1
- IC50 [1]: 5.7 nM
- Weight change [26]: -1.7 g
- Weight change [27]: -1 g
- T/C [11]: 15%
- T/C [28]: 2%
- Weight change [13]: -1.5 g
- T/C [29]: 8%
- T-C [30]: 29 days and 15.7 days
- T/C [31]: 2%

Structure (SMILES): C=CC(=O)Nc1ccc2ncnc(Nc3ccc(Oc4ccccc4)cc3)c2c1
- IC50 [1]: 8.6 nM

Structure (SMILES): C=CC(=O)Nc1cc2c(Nc3cccc(Br)c3)ncnc2cn1
- IC50 [1]: 3.9 nM
- T/C ([2]; 200 mg/kg): 11% and 20%
- Weight change [32]: -2.4 g
- T-C [33]: 8.7 days
- T/C [34]: 17%
- Weight change [35]: Weight gain
- Weight change [36]: -1.3 g
- T-C [37]: 12 days
- T-C [7]: 24.3 days and 16.5 days
- T/C [38]: 26%

Structure (SMILES): C=CC(=O)Nc1cc2c(Nc3cccc(C)c3)ncnc2cn1
- IC50 [39]: 8.8 nM

Structure (SMILES): C=CC(=O)Nc1ccc2ncnc(Nc3ccc(F)c(Br)c3)c2c1
- IC50 [1]: 7.3 nM
- IC50 [5]: 2.7 nM
- IC50 [8]: 0.69 nM

Source: ChEMBL document CHEMBL1132213, “Tyrosine kinase inhibitors. 15. 4-(Phenylamino)quinazoline and 4-(phenylamino)pyrido[d]pyrimidine acrylamides as irreversible inhibitors of the ATP binding site of the epidermal growth factor receptor” (J Med Chem, 1999)
